A short description of assay [1]: inhibitors of TNFa-induced NFkB p65 translocation, primary screen, imaging, HUVEC, MLSMR starter and 10KST1 sets (AID 438;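 active means inhibition above 20% together with a positive visual image hit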;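 further: compound added about 3h40 before a 20 min TNFalpha stimulation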;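 on inhibition: signal is the nuclear over cytoplasmic p65 intensity ratio per well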). The settings on record: HUVEC TNFa-induced p65 nuclear translocation; cell count: measured here: nuclei count (cytotoxicity indicator), at 2.08 µM; inhibition: at 2 µM, stronger effect = higher value, 0% TNFa-plus-vehicle, 100% no-TNFa wells.
A short description of assay [2]: endothelial E-selectin expression blockers – imaging, HUVEC, immunofluorescence, MLSMR starter and 10KST1 sets, primary screen (AID 487;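 active means visually confirmed hit in the image check and inhibition above 20%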;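 on inhibition: signal is fraction of cell area covered by stained E-selectin grains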;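 on nuclei count: 100% = median nuclei count of all wells on the same plate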). The settings on record: HUVEC TNFalpha-induced E-selectin immunofluorescence imaging, at 2 µM; inhibition: stronger effect = higher value; nuclei count: measured here: cell number, toxicity.
A short description of assay [3]: Primary imaging screen for DUSP6 inhibitors that restore phospho-Erk in transfected HeLa cells, chemical complementation (AID 609).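 On inhibition: phospho-Erk level distribution per well compared with pooled transfected vehicle control wells.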 The settings on record: HeLa MKP-3 transfected, phospho-Erk imaging KS statistic, at 10 µM, cells stimulated with TPA for 15 min.
The target in assay [4] is Dual specificity protein phosphatase 6 (Homo sapiens) (UniProt Q16828). The description is as above. The settings on record: HeLa MKP-3 transfected, phospho-Erk imaging KS statistic; at 10 µM; stronger effect = higher value; cells stimulated with TPA for 15 min.
Sequence of Dual specificity protein phosphatase 6 (Homo sapiens) (Q16828 whole entry, looked up): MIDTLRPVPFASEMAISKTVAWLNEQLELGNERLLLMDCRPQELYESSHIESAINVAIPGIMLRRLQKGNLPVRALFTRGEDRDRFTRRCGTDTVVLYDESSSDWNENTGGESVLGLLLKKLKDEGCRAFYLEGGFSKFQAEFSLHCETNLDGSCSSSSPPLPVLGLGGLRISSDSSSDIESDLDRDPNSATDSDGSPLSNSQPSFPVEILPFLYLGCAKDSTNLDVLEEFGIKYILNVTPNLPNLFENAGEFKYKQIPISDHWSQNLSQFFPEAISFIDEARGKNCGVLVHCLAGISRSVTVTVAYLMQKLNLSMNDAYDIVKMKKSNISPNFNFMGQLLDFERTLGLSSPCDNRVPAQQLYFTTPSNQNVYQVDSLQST
The target of assay [5] is Voltage-gated potassium channel subunit beta-2 (Rattus norvegicus) (UniProt P62483). Put plainly: inhibitors of rat Kvbeta2 reductase activity – biochemical, NADPH fluorescence, primary screen (AID 622;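 active means fluorescence slope higher than the sample average by over 3 SD, cut at about -0.22 in these data, passing the limit was not always enough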;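 further: slope of raw intensity against log time taken from 70 to 1610 s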). The settings on record: recombinant KvBeta, 4-cyanobenzaldehyde reduction, at 10 µM, stronger effect = higher value.
Sequence of Voltage-gated potassium channel subunit beta-2 (Rattus norvegicus) (P62483 whole entry, looked up): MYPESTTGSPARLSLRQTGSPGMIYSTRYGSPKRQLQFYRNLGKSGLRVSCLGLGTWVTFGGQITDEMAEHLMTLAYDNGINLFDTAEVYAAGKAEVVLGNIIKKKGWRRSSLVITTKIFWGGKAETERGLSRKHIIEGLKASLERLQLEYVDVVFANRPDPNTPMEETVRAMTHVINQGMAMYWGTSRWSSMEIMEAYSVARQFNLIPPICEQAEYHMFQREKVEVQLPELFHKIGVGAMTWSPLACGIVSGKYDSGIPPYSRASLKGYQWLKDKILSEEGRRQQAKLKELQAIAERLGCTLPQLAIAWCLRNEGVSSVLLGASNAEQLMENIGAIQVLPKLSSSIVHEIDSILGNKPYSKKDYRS
For assay [6] the target is unchanged. As to the kind of experiment: enhancers of rat Kvbeta2 NADPH turnover – biochemical, NADPH fluorescence, primary screen (AID 623;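 active means NADPH fluorescence slope more negative than the mean of all samples by about 3 SD, 99.7% confidence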;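 further: fluorescence intensity change per second fitted from 20 to 320 s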). The settings on record: Recombinant KvBeta, NADPH fluorescence decrease slope, 10 min; at 10 µM; stronger effect = lower value.
Assay [7] concerns the target Muscarinic acetylcholine receptor M4 (Homo sapiens) (UniProt P08173). As to the kind of experiment: M4-linked GIRK flux change, two-sided – cell-based, HEK293 M4/GIRK, thallium flux, BTC-AM, M4 allosteric agonist project, primary screen (AID 625;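 active means fluorescence slope after compound addition differing from the mean of all tested samples at 99.7% confidence, mostly higher but some lower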;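 further: thallium influx through GIRK channels coupled to M4 in HEK293 cells with BTC-AM dye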). The settings on record: at 10 µM, actives lie on both sides. The gist of the method:
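Assay system: HEK293 cells with M4 receptor and GIRK channels / Controls: carbachol and DMSO controls / Schedule: 1 h dye loading, 2 min kinetic read / Technique: kinetic fluorescence with BTC-AM dye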

The nature of assay [8]: inhibitors of larval lipid processing in zebrafish, primary screen, whole organism, PED6 fluorescence, gall bladder and intestine (AID 686;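 active means a full or partial loss of lipid-probe fluorescence in the fish gall bladder, intestine or both, judged by eye; inactive means no fluorescence loss, or compound toxic to the fish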;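 further: larvae 5 to 7 days old with five fish per well; signal comes from phospholipase A2 cleavage of quenched PED6 carried via bile; overnight exposure to compound and PED6 before scoring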). The settings on record: Zebrafish larvae PED6 lipid processing, fluorescence scoring; screened at 20 µM (by protocol). The gist of the method:
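Doses: 20 µM single dose. Test system: live zebrafish larvae aged 5-7 days, whole organism. Quantity: five larvae per well. Measured by: By-eye fluorescence microscopy. Reagent: ingested quenched lipid PED6 at 100 nM. Read-out: visual per-well fluorescence inhibition score. Times: overnight exposure of larvae to compound plus PED6.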

Assay [9] can be described thus: loss of swimming-algae plug formation – whole organism, Chlamydomonas reinhardtii, WT vs cilia-less mutant, absorbance, 96-well, primary screen (AID 463189;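 active means inhibition at or above 50% relative to wild type and mutant plate controls; inactive means inhibition below 50%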;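 further: 0% = wild type cc124 cells in DMSO and 100% = ciliumless bld1 mutant cells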). The settings on record: Chlamydomonas reinhardtii gravitaxis, OD600 absorbance, 2 days; at 10 µM; stronger effect = higher value.
Where [10] appears, read: measured here: cell density z-score.
[11] abbreviates: measured here: nuclear c-Myc green intensity z-score.
Where [12] appears, read: measured here: nuclear pErk red intensity z-score, stronger effect = higher value.

Active and inactive are the calls of the source.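 How the source made its calls, unless noted: active means compounds giving at least 50% inhibition in the cell-based MKP-3 phosphatase rescue imaging test; inactive means the rest.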

Sequence of Muscarinic acetylcholine receptor M4 (Homo sapiens) (P08173 whole entry, looked up): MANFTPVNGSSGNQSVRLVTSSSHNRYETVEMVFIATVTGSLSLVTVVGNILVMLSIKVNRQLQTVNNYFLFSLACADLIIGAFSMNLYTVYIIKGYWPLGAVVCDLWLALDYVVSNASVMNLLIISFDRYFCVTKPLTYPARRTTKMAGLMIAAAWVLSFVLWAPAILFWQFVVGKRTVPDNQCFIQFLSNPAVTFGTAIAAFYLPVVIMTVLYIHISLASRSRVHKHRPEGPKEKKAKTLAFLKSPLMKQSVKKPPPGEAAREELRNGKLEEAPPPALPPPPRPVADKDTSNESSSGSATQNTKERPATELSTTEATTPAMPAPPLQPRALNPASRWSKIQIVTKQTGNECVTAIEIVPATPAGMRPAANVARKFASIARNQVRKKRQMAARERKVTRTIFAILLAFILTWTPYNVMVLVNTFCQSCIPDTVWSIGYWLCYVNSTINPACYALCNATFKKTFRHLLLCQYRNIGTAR

For `Cc1ccc(N(CC(O)CN(C)C)S(=O)(=O)c2ccccc2)cc1` (stereo unspecified), the cell count in [1] came to 587. Also, the inhibition is -9.4% (inactive) in assay [1], 6.4% (inactive) in assay [2], -4.59% (inactive) in [4] and 11.5% (inactive) in assay [9]. In addition, the nuclei count in [2] stood at 192%. The z-score in assay [3] (setting [10]) was 1.28; in assay [3] (setting [11]), -0.151; in [3] (setting [12]), 0.0736. In addition, the fluorescence slope is -0.384 (inactive) in assay [5] and 0.00579 (inactive) in [7]. Further, in assay [6], the NADPH fluorescence slope was -7.3e-05 (inactive). Also, the call in assay [8] was inactive.

For `CCN(CC)c1ccc(C2Nc3cccc4cccc(c34)N2)c(O)c1`, the cell count in assay [1] was determined as 571. The inhibition in assay [1] is 2.2% (inactive); in assay [2] it was -102% (inactive); in assay [4], -0.584% (inactive); in [9], 40% (inactive). In assay [2], this molecule yielded a nuclei count of 134%. The z-score in assay [3] (setting [10]) was 0.205; in assay [3] (setting [11]), -0.845; in [3] (setting [12]), -0.409. The fluorescence slope in assay [5] is -0.397 (inactive); in assay [7] it was 0.00286 (inactive). Further, the NADPH fluorescence slope in [6] was -7.3e-05 (inactive). Further, the outcome in assay [8] was “active; no signal in gallbladder and intestine”.

As for `CCOC(=O)c1c(C)oc2ccc(OCC(=O)C(C)(C)C)cc12`, in [1], the cell count was determined as 668. The inhibition in [1] was -6% (inactive); in [2] it was -24.4% (inactive); in assay [4] it was 20.2% (inactive); in assay [9], -8.35% (inactive). Further, the nuclei count in assay [2] turned out to be 124%. Also, the values for the z-score in assay [3] (setting [10]), in assay [3] (setting [11]) and in assay [3] (setting [12]) were 0.82, -1.27 and 0.55, respectively. Further, the figures for the fluorescence slope in assay [5] and in assay [7] were -0.435 (inactive) and 0.00509 (inactive), respectively. Moreover, the NADPH fluorescence slope in assay [6] was -5.9e-05 (inactive). The molecule was called inactive in assay [8].

Turning to `Cc1cccc(-n2ncc3c(NCCN4CCOCC4)ncnc32)c1`, the cell count in assay [1] is 596. Further, the inhibition was -8.2% (inactive) in [1], 0.1% (inactive) in assay [2], -2.59% (inactive) in [4] and 34% (inactive) in assay [9]. Besides, in [2], the nuclei count was found to be 156%. In addition, the z-score in assay [3] (setting [10]) was -0.984; in assay [3] (setting [11]), 1.25; in [3] (setting [12]), -0.89. The values for the fluorescence slope in assay [5] and in assay [7] were -0.397 (inactive) and 0.00826 (inactive), respectively. Further, in assay [6], the NADPH fluorescence slope was -2.6e-05 (inactive). The result in [8] was inactive.

Consider `CC(C)OCCCNc1ncnc2c1cnn2-c1ccccc1`, for which the cell count in assay [1] came out at 571. The inhibition is -10.1% (inactive) in assay [1], 45.3% (inactive) in [2], 15.4% (inactive) in assay [4] and 18.2% (inactive) in assay [9]. The molecule also returned a nuclei count in [2] of 117%. The z-score was 0.477 in assay [3] (setting [10]), 1.09 in [3] (setting [11]) and -0.0471 in assay [3] (setting [12]). The fluorescence slope in assay [5] is -0.377 (inactive); in assay [7] it was 0.00537 (inactive). For the same molecule, in assay [6], the NADPH fluorescence slope is -5.1e-05 (inactive). Also, in [8], the result was inactive.

With `CCc1ccc(NC(=O)CSC2=C(C#N)C(c3ccc4c(c3)OCO4)CC(=O)N2)cc1` (stereo unspecified), in assay [1], the cell count is 599. Further, the inhibition in [1] is -14% (inactive); in [2], 41.8% (inactive); in assay [4] it was 22.7% (inactive); in assay [9] it was -5% (inactive). The molecule also returned a nuclei count in assay [2] of 91.1%. The z-score in [3] (setting [10]) was 1.39; in [3] (setting [11]) it was -1.52; in assay [3] (setting [12]), -0.214. For the same molecule, the fluorescence slope in assay [5] is -0.491 (inactive); in [7], 0.00667 (inactive). Further, the NADPH fluorescence slope in [6] is -4.6e-05 (inactive). Further, in assay [8], the molecule was classed as inactive.

For `CCSc1nc2sc3c(c2c(=O)n1C1CCCCC1)CCN(C)C3`, the cell count in [1] stood at 364. In addition, the inhibition in assay [1] was -10% (inactive); in assay [2] it was -37.3% (inactive); in [4], -8.59% (inactive); in assay [9], -2.62% (inactive). Besides, the nuclei count in [2] turned out to be 101%. For the same molecule, the z-score was -0.995 in [3] (setting [10]), 0.578 in assay [3] (setting [11]) and 0.504 in assay [3] (setting [12]). Besides, the fluorescence slope in assay [5] is -0.419 (inactive); in [7], 0.00313 (inactive). In addition, the NADPH fluorescence slope in [6] was -6.1e-05 (inactive). Moreover, in assay [8], the call was inactive.

`OCCN=C(c1ccccc1)C12CN3CN(CN(C3)C1)C2`: the cell count in [1] was found to be 568. The inhibition was -5.7% (inactive) in assay [1], -133% (inactive) in assay [2], 15.4% (inactive) in [4] and 7.41% (inactive) in [9]. Besides, the nuclei count in [2] worked out at 150%. Besides, the z-score in [3] (setting [10]) is 0.238; in assay [3] (setting [11]) it was -2.23; in [3] (setting [12]), 0.262. Besides, the fluorescence slope is -0.48 (inactive) in assay [5] and 0.0051 (inactive) in assay [7]. The NADPH fluorescence slope in [6] is -2.2e-05 (inactive). Also, the molecule was classed as inactive in [8].

Regarding `Cc1cccc(NC(=O)c2cc(N3CCOCC3)nc3ccccc23)c1`, the cell count in [1] came to 620. Further, the inhibition in [1] was -13.1% (inactive); in [2], -446% (inactive); in assay [4], -11.5% (inactive); in assay [9] it was -4.1% (inactive). In assay [2], this molecule showed a nuclei count of 148%. Moreover, the values for the z-score in assay [3] (setting [10]), in assay [3] (setting [11]) and in assay [3] (setting [12]) were -1.06, 1.5 and 2.96, respectively. Besides, the fluorescence slope in assay [5] was -0.438 (inactive); in assay [7] it was 0.00519 (inactive). Besides, the NADPH fluorescence slope in [6] was -7.5e-05 (inactive). Also, the molecule was called inactive in assay [8].

Take `Nc1ccc2oc(-c3cc(Br)ccc3Cl)nc2c1`: the cell count in assay [1] turned out to be 569. For the same molecule, the inhibition in [1] is 3.7% (inactive); in assay [2], -26.9% (inactive); in assay [4] it was 9.91% (inactive); in assay [9], 15.1% (inactive). This molecule showed a nuclei count in [2] of 171%. Further, the z-score in assay [3] (setting [10]) was 0.555; in [3] (setting [11]) it was -1.29; in assay [3] (setting [12]), 0.312. In addition, the fluorescence slope in assay [5] is -0.00932 (inactive); in [7], 0.00586 (inactive). In assay [6], the NADPH fluorescence slope is 8.2e-06 (inactive). Also, the call in assay [8] was inactive.

For the molecule `Cc1cc(=O)oc2c(CN3CCC(C)CC3)c(O)c(Cl)cc12`, the cell count in assay [1] amounted to 654. The inhibition was -6.9% (inactive) in assay [1], -12% (inactive) in [2], 1.12% (inactive) in assay [4] and -2.21% (inactive) in assay [9]. In assay [2], this molecule came in with a nuclei count of 171%. Further, the z-score in assay [3] (setting [10]) amounted to 0.311; in assay [3] (setting [11]), 0.013; in assay [3] (setting [12]), 0.217. Moreover, the values for the fluorescence slope in assay [5] and in assay [7] were -0.0249 (inactive) and 0.00736 (inactive), respectively. Besides, the NADPH fluorescence slope in assay [6] was 4.3e-06 (inactive). In addition, in assay [8], the call was inactive.

As for `Cc1cccc(-c2nc(C#N)c(NC3CCCCC3)o2)c1`, the cell count in [1] came out at 373. The inhibition in [1] is -5.1% (inactive); in assay [2] it was -71.9% (inactive); in assay [4] it was 9.82% (inactive); in assay [9], -0.036% (inactive). In [2], this molecule yielded a nuclei count of 134%. The results for the z-score in assay [3] (setting [10]), in assay [3] (setting [11]) and in assay [3] (setting [12]) were 1.1, -0.201 and -0.602, respectively. In addition, the fluorescence slope in assay [5] was -0.492 (inactive); in assay [7] it was 0.00501 (inactive). In [6], the NADPH fluorescence slope was -0.000119 (inactive). The molecule was classed as inactive in assay [8].

Broadly, the inhibition is the change of the read-out against control, counted positive when it falls.

These data come from PubChem BioAssay.
